Measurements as given in ChEMBL document CHEMBL1125794, “Synthesis and antihypertensive activity of pyran oxygen and amide nitrogen replacement analogues of the potassium channel activator cromakalim” (1991).

Tests used:
Format in all cases: functional, Artery
Rattus norvegicus [1] = assay: The compound was tested for the maximum fall in systolic blood pressure 1-6 hr of 10.0 mg/kg oral dose administration in rats
Method in brief: (§1)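 Conscious spontaneously hypertensive rats of Japanese (Okamoto) strain, 14-24 weeks old, hypertensive if systolic pressure >180 mmHg; groups of six per dose level unless indicated. Oral gavage via esophageal needle as solution or suspension in 1% w/v methylcellulose. Tail-cuff systolic pressure (each value mean of ≥6 recordings) taken predose and at intervals up to 6 h postdose.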

Rattus norvegicus [2] = assay: The compound was tested for the maximum fall in systolic blood pressure 1-6 hr of 1.0 mg/kg oral dose administration in rats; method in brief: as §1
Rattus norvegicus [3] = assay: The compound was tested for the maximum fall in systolic blood pressure 1-6 hr of 3.0 mg/kg oral dose administration in rats; method in brief: as §1
Rattus norvegicus [4] = assay: The compound was tested for the maximum fall in systolic blood pressure 1-6 hr of 10 mg/kg oral dose administration in rats; method in brief: as §1
Rattus norvegicus [5] = assay: The compound was tested for the maximum fall in systolic blood pressure 1-6 hr of 0.1 mg/kg oral dose administration in rats; method in brief: as §1
Rattus norvegicus [6] = assay: The compound was tested for the maximum fall in systolic blood pressure 1-6 hr of 0.3 mg/kg oral dose administration in rats; method in brief: as §1
Rattus norvegicus [7] = assay: The compound was tested for the maximum fall in systolic blood pressure 1-6 hr of 3 mg/kg oral dose administration in rats; method in brief: as §1

SMILES | Max fall in blood pressure (Rattus norvegicus [1]) [%] | Max fall in blood pressure (Rattus norvegicus [2]) [%] | Max fall in blood pressure (Rattus norvegicus [3]) [%] | also measured
CC1(C)C=C(N2CCCC2=O)c2cc(C#N)ccc2N1 | 49 | 10 | 29 | 
CC1(C)Oc2ccc(Cl)cc2C(N2CCCC2=O)C1O (centres undefined) |  |  |  | Max fall in blood pressure (Rattus norvegicus [4]): 37%
CNC(=O)NC1c2cc(C#N)ccc2CC(C)(C)C1O (centres undefined) | 52 |  | 23 | 
CC1(C)C=C(N2CCCC2=O)c2cc(Cl)ccc2N1 |  |  |  | Max fall in blood pressure (Rattus norvegicus [4]): 13%
CC1(C)Cc2ccc(C#N)cc2C(N2CCCC2=O)C1O (centres undefined) | 32 |  | 29 | 
CC(=O)NC1c2cc(C#N)ccc2OC(C)(C)C1O (centres undefined) |  | 67 | 47 | Max fall in blood pressure (Rattus norvegicus [5]): 18%
CC(=O)NC1c2cc(C#N)ccc2CC(C)(C)C1O (centres undefined) |  | 22 | 34 | 
CNC(=O)CC1c2cc(C#N)ccc2OC(C)(C)C1O (centres undefined) |  |  | 9 | 
CC(=O)CC1c2cc(C#N)ccc2OC(C)(C)C1O (centres undefined) | 30 | 5 |  | 
CC1(C)C=C(N2CCCC2=O)c2cc(Br)ccc2N1 |  |  |  | Max fall in blood pressure (Rattus norvegicus [4]): 4%
CN(C)C(=O)CC1c2cc(C#N)ccc2OC(C)(C)C1O (centres undefined) |  | 28 | 51 | 
CNC(=O)NC1c2cc(C#N)ccc2OC(C)(C)[C@H]1O (some centres undefined) |  | 61 |  | Max fall in blood pressure (Rattus norvegicus [6]): 31%
CC1(C)C=C(N2CCCC2=O)c2cc(C#N)ccc2C1 |  | 23 | 50 | 
CC1(C)C=C(N2CCCC2=O)c2cc(C#N)ccc2O1 |  |  |  | Max fall in blood pressure (Rattus norvegicus [5]): 12%; Max fall in blood pressure (Rattus norvegicus [6]): 47%
CC1(C)Nc2ccc(C#N)cc2C(N2CCCC2=O)C1O (centres undefined) | 39 |  | 26 | Max fall in blood pressure (Rattus norvegicus [4]): 9%
CN1CCC(C2c3cc(C#N)ccc3OC(C)(C)C2O)C1=O (centres undefined) | 21 |  |  | Max fall in blood pressure (Rattus norvegicus [7]): 10%
CC1(C)Oc2ccc(C#N)cc2C(NC(=O)c2ccccc2)C1O (centres undefined) | 41 |  |  | Max fall in blood pressure (Rattus norvegicus [6]): 16%
CC1(C)Nc2ccc(Cl)cc2C(N2CCCC2=O)C1O (centres undefined) |  |  |  | Max fall in blood pressure (Rattus norvegicus [4]): 8%
CC1(C)Cc2ccc(C#N)cc2C(NC(=O)c2ccccc2)C1O (centres undefined) | 44 |  | 16 | 
CC1(C)Nc2ccc(Br)cc2C(N2CCCC2=O)C1O (centres undefined) |  |  |  | Max fall in blood pressure (Rattus norvegicus [4]): 6%
CC1(C)Oc2ccc(C#N)cc2C(N2CCCC2=O)C1O (centres undefined) [CROMAKALIM] |  | 47 |  | Max fall in blood pressure (Rattus norvegicus [6]): 39%
